In data set [1] the target is T1, SERCA2a (Sus scrofa, UniProt P11607). Nature of the data set: NADH-coupled enzyme-linked Ca2+-ATPase activity assay in cardiac SR vesicles. It counts as biochemical, porcine. Conditions: for Max increase (%): vs no compound; for EC50: cardiac SR.
For data set [2], the target named is T1, SERCA2a. Nature of the data set: oxalate-based Ca2+-uptake. To be noted: cardiac SR. It counts as biochemical, porcine. The gist of the method: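 Porcine left-ventricular SR vesicles (30 μg/mL) were prepared by differential centrifugation. Buffer: 50 mM MOPS, 100 mM KCl, 30 mg/mL sucrose, 10 mM potassium oxalate, 2 μM Fluo-4, free Ca2+ at pCa 8.0, 6.2 or 5.4, test compound 0.048–50 μM (two-fold series). Incubation 20 min at 22 °C, dark; 5 mM MgATP start; Fluo-4 decrease (ex 485/em 520 nm) tracked 15 min. Basal pCa 8.0 rate subtracted; Hill fit gives EC50 and % effect.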

A short description of another data set: Intrinsic clearance. The format is in vitro ADME, human. Conditions: for Thalf: human liver S9 0.5 mg/mL, 1 μM compound, NADPH, 37 °C; for microsomal CLint at 1 μM: human, liver S9 fraction, pH 7.4.
[3] abbreviates: Ca2+-ATPase activity, [Ca2+]MAX (pCa 5.4), mean±SD, n=4-6.
[4] abbreviates: Ca2+-ATPase [Ca2+]MAX EC50 (μM), [Ca2+]MAX (pCa 5.4).
Setting [5] is: Ca2+-ATPase [Ca2+]MID EC50 (μM), [Ca2+]MID (pCa 6.2).
The mark [6] stands for this setting: Ca2+-Uptake [Ca2+]MAX EC50 (μM), [Ca2+]MAX (pCa 5.4).
Where [7] appears, read: Ca2+-Uptake [Ca2+]MID EC50 (μM), [Ca2+]MID (pCa 6.2).

The structures appear in SMILES notation. Where “and” joins values, the source holds several entries; their conditions need not be identical. Equal entries are not always repeated.

The EC50 is the concentration needed to bring the measured effect to its halfway point. As a reminder, the microsomal CLint is the capacity of the preparation to metabolise the compound, expressed as a volume cleared per time. For orientation: inhibition means the share of the control response that was lost under treatment.

T1 sequence (P11607 1-997 isoform P11607-2): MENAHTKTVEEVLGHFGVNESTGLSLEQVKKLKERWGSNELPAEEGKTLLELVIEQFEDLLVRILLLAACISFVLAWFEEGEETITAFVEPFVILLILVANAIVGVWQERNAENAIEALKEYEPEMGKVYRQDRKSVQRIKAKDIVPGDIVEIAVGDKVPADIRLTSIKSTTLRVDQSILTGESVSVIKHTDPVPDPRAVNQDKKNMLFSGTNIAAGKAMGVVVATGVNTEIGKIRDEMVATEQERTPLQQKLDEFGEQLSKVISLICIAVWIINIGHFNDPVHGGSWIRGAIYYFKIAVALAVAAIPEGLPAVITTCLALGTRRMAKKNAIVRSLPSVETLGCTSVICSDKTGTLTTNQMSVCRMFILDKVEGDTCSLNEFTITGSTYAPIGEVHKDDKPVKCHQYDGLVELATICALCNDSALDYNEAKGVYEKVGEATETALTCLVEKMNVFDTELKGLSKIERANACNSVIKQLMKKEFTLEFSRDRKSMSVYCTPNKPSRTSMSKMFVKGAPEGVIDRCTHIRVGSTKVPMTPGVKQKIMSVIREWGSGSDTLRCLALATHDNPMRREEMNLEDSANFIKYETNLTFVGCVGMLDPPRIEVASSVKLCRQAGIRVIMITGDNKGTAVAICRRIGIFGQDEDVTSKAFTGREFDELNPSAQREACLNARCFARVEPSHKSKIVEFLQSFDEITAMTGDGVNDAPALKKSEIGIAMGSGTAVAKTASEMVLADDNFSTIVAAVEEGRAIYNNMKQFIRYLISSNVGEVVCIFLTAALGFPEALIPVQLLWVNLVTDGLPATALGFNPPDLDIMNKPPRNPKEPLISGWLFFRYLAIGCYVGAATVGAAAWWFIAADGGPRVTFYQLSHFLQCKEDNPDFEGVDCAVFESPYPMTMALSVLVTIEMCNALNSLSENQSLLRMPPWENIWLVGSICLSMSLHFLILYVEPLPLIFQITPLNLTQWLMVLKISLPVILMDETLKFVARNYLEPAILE

With `CCCN(Cc1ccccc1)C(=O)c1cc(C)c(C)s1` [Compound 44, N-Benzyl-4,5-dimethyl-N-propylthiophene-2-carboxamide], the “Max increase (%)” value at SERCA2a [1] (setting [3]) is recorded as “abolished activity”. Same read-out and setting: the same measure for `CCCN(Cc1ccccc1OC)C(=O)c1ccc(C)cc1` [Compound 11, N-(2-Methoxybenzyl)-4-methyl-N-propylbenzamide]: 61±7.0%; for `CCN(Cc1ccccc1OC)C(=O)c1ccc(F)c(Br)c1` [Compound 53, 3-Bromo-N-ethyl-4-fluoro-N-(2-methoxybenzyl)benzamide]: 45±8.4%. As to `CCCN(Cc1ccccc1OC)C(=O)c1cccc(Br)c1` [Compound 22, 3-Bromo-N-(2-methoxybenzyl)-N-propylbenzamide], the EC50 on SERCA2a [1] (setting [4]) came out at 1.5 ± 0.31 µM; on SERCA2a [1] (setting [5]), 1.4 ± 0.8 µM; on SERCA2a [2] (setting [6]), 0.36 ± 0.14 µM; at SERCA2a [2] (setting [7]) it was 12.4 ± 8.4 µM. On SERCA2a [1] (setting [3]), the “Max increase (%)” value is on record as 46±5.5%. Further, the “Ca2+-Uptake [Ca2+]MAX % effect” value at SERCA2a [2] ([Ca2+]MAX (pCa 5.4)) amounted to 11±3.8%. Also, on SERCA2a [2] ([Ca2+]MAX (pCa 5.4)), the “Ca2+-Uptake [Ca2+]MAX EC50 (μM)” value is reported as “decreased”. Further, the “Thalf” value in “Intrinsic clearance” stood at 23.8 min. For the same molecule, the intrinsic clearance (microsomal CLint) at 1 μM in the data set “Intrinsic clearance” stood at 56 ± 9 µL/min/mg. For `CCCN(Cc1ccccc1OC)C(=O)c1ccc(Cl)cc1` [Compound 17, 4-Chloro-N-(2-methoxybenzyl)-N-propylbenzamide], the “Max increase (%)” value at SERCA2a [1] (setting [3]) is reported as 64±7.6%. The same measure, in the same setting: for `COc1ccccc1CNC(=O)c1cc(C)c(C)s1` [Compound 30, N-(2-methoxybenzyl)-4,5-dimethylthiophene-2-carboxamide] the value was 24±9.1%; for `CCCN(Cc1ccccc1F)C(=O)c1cc(C)c(C)s1` [Compound 48, N-(2-Fluorobenzyl)-4,5-dimethyl-N-propylthiophene-2-carboxamide], 89% and 89±24%; for `COc1ccccc1CN(C(=O)c1cc(C)c(C)s1)C1CC1` [Compound 35, N-Cyclopropyl-N-(2-methoxybenzyl)-4,5-dimethylthiophene-2-carboxamide], 46±8.9%. Still for that read-out and setting: the same measure for `COc1ccccc1CN(CCCF)C(=O)c1cc(C)c(C)s1` [Compound 39, N-(3-Fluoropropyl)-N-(2-methoxybenzyl)-4,5-dimethylthiophene-2-carboxamide]: 22% and 22±8.6%; for `CCCN(Cc1ccccc1OC)C(=O)c1ccnc(Br)c1` [Compound 29, 2-Bromo-N-(2-methoxybenzyl)-N-propylisonicotinamide]: 21±4.9%; for `CCCN(Cc1ccccc1OC)C(=O)c1cccs1` [Compound 4, N-(2-Methoxybenzyl)-N-propylthiophene-2-carboxamide]: 30±14%.

Turning to `COc1ccccc1CN(C(=O)c1cc(C)c(C)s1)C(C)C` [Compound 34, N-Isopropyl-N-(2-methoxybenzyl)-4,5-dimethylthiophene-2-carboxamide], the “Max increase (%)” value on SERCA2a [1] (setting [3]) was 43±7.9%. The same measure, in the same setting: the same measure for `CCCN(Cc1ccccc1OC)C(=O)c1ccccc1Cl` [Compound 15, 2-Chloro-N-(2-methoxybenzyl)-N-propylbenzamide]: 35±10%. Turning to `CCCN(Cc1ccccc1OC)C(=O)c1cc(F)cc(Br)c1` [Compound 26, 3-Bromo-5-fluoro-N-(2-methoxybenzyl)-N-propylbenzamide], the half-maximal effective concentration (EC50) at SERCA2a [1] (setting [4]) is 2.2 ± 0.27 µM; at SERCA2a [1] (setting [5]) it was 2.1 ± 0.88 µM; on SERCA2a [2] (setting [6]) it was 0.54 ± 0.3 µM; on SERCA2a [2] (setting [7]), more than 50 µM. Further, the “Max increase (%)” value on SERCA2a [1] (setting [3]) is reported as 33±6.5%. The “Ca2+-Uptake [Ca2+]MAX EC50 (μM)” value on SERCA2a [2] ([Ca2+]MAX (pCa 5.4)) is on record as “decreased”. Also, the “Thalf” value in the data set “Intrinsic clearance” is listed as 62.4 min. The intrinsic clearance (microsomal CLint) at 1 μM in “Intrinsic clearance” was found to be 22 ± 1.1 µL/min/mg. Turning to `CCCN(Cc1ccccc1OC)C(=O)c1ccccc1OC` [Compound 18, 2-Methoxy-N-(2-methoxybenzyl)-N-propylbenzamide], the “Max increase (%)” value on SERCA2a [1] (setting [3]) came out at 27±9.3%. Still for that read-out and setting: the same measure for `CCN(Cc1ccccc1OC)C(=O)c1cccc(Br)c1F` [Compound 52, 3-Bromo-N-ethyl-2-fluoro-N-(2-methoxybenzyl)benzamide]: 46±7.4%; for `CCCN(Cc1ccccc1OC)C(=O)c1ccsc1` [Compound 5, N-(2-Methoxybenzyl)-N-propylthiophene-3-carboxamide]: 29±8.4%. For the molecule `CCN(Cc1ccccc1OC)C(=O)c1cc(F)c(C)c(Br)c1` [Compound 54, 3-Bromo-N-ethyl-5-fluoro-N-(2-methoxybenzyl)-4-methylbenzamide], the “Max decrease (%)” value on SERCA2a [1] (setting [3]) was −70±3.4%. In addition, the inhibition at 50 µM at SERCA2a [1] (read-out: inhibition of Ca2+-ATPase activity) stood at 70%. For the molecule `CCCN(Cc1ccccc1OC)C(=O)c1cc2ccccc2s1` [Compound 7, N-(2-Methoxybenzyl)-N-propylbenzo[b]thiophene-2-carboxamide], the “Max increase (%)” value at SERCA2a [1] (setting [3]) was 76% and 76±19%. As for `COc1cccc2c1CN(C(=O)c1cc(C)c(C)s1)CC2` [Compound 42, (4,5-diMethylthiophen-2-yl)(8-methoxy-3,4-dihydroisoquinolin-2(1H)-yl)methanone], on SERCA2a [1] (setting [3]), the “Max increase (%)” value was 22% and 22±6.4%. On the same count and under the same terms, for `CCCN(Cc1ccccc1OC)C(=O)c1cccc(OC)c1` [Compound 19, 3-Methoxy-N-(2-methoxybenzyl)-N-propylbenzamide] the value was 45±14%; for `CCN(Cc1ccccc1OC)C(=O)c1cccc(Br)c1` [Compound 51, 3-Bromo-N-ethyl-N-(2-methoxybenzyl)benzamide], 46±6.3%; for `CCCN(Cc1ccccc1OC)C(=O)c1ccccc1F` [Compound 12, 2-Fluoro-N-(2-methoxybenzyl)-N-propylbenzamide], 40±10%.

With `CCCN(Cc1ccccc1OC)C(=O)c1cccc(F)c1` [Compound 13, 3-Fluoro-N-(2-methoxybenzyl)-N-propylbenzamide], at SERCA2a [1] (setting [3]), the “Max increase (%)” value is 53±17%. On the same count and under the same terms, the same measure for `CCCN(Cc1ccccc1OC)C(=O)c1ccccc1C(F)(F)F` [Compound 20, N-(2-Methoxybenzyl)-N-propyl-2-(trifluoromethyl)benzamide]: 51% and 51±17%; for `CCCN(Cc1ccccc1OC)C(=O)c1cc(C)cs1` [Compound 3, N-(2-Methoxybenzyl)-4-methyl-N-propylthiophene-2-carboxamide]: 45±9.2%. Take `CCCN(Cc1ccccc1OC)C(=O)c1cccc(Cl)c1` [Compound 16, 3-Chloro-N-(2-methoxybenzyl)-N-propylbenzamide]: the “Max increase (%)” value on SERCA2a [1] (setting [3]) worked out at 61±9.4%.

Take `COc1ccccc1CN(C)C(=O)c1cc(C)c(C)s1` [Compound 31, N-(2-Methoxybenzyl)-N,4,5-trimethylthiophene-2-carboxamide]: at SERCA2a [1] (setting [3]), the “Max increase (%)” value is 52±9.2%. For the molecule `COc1ccccc1CN(CCC(F)F)C(=O)c1cc(C)c(C)s1` [Compound 40, N-(3,3-Difluoropropyl)-N-(2-methoxybenzyl)-4,5-dimethylthiophene-2-carboxamide], the “Max increase (%)” value on SERCA2a [1] (setting [3]) was 91% and 91±12.6%. Still for that read-out and setting: the same measure for `CCCN(Cc1ccccc1OC)C(=O)c1ccc(F)cc1` [Compound 14, 4-Fluoro-N-(2-methoxybenzyl)-N-propylbenzamide]: 55±11%; for `CCCN(Cc1ccncc1F)C(=O)c1cc(C)c(C)s1` [Compound 50, N-((3-Fluoropyridin-4-yl)methyl)-4,5-dimethyl-N-propylthiophene-2-carboxamide]: “ablated activity”; for `CCCN(Cc1ccccc1OC)C(=O)c1cncc(Br)c1` [Compound 28, 5-Bromo-N-(2-methoxybenzyl)-N-propylnicotinamide]: 28±5.7%. Still for that read-out and setting: for `CCCN(Cc1ccccc1OC)C(=O)c1cccc(Br)n1` [Compound 27, 6-Bromo-N-(2-methoxybenzyl)-N-propylpicolinamide] the value was 46±7.8%; for `CCCN(Cc1ccccc1OC)C(=O)c1ccccc1C` [Compound 9, N-(2-Methoxybenzyl)-2-methyl-N-propylbenzamide], 28±10%.

Turning to `COc1ccccc1CN(CCC(F)(F)F)C(=O)c1cc(C)c(C)s1` [Compound 41, N-(2-Methoxybenzyl)-4,5-dimethyl-N-(3,3,3-trifluoropropyl)thiophene-2-carboxamide], the “Max increase (%)” value on SERCA2a [1] (setting [3]) is 75% and 75±8.6%.

With `CCCN(Cc1ccccc1OC)C(=O)c1cccc(C)c1` [Compound 10, N-(2-Methoxybenzyl)-3-methyl-N-propylbenzamide], the “Max increase (%)” value on SERCA2a [1] (setting [3]) is given as 59±13%.

With `CCCN(Cc1ccccc1OC)C(=O)c1scc(C)c1C` [Compound 2, N-(2-Methoxybenzyl)-3,4-dimethyl-N-propylthiophene-2-carboxamide], at SERCA2a [1] (setting [3]), the “Max increase (%)” value turned out to be 47±7.1%. Turning to `COc1ccccc1CN(CCO)C(=O)c1cc(C)c(C)s1` [Compound 36, N-(2-Hydroxyethyl)-N-(2-methoxybenzyl)-4,5-dimethylthiophene-2-carboxamide], the “Max increase (%)” value at SERCA2a [1] (setting [3]) is “abolished”. Same read-out and setting: for `CCCN(Cc1ccccc1OC)C(=O)c1ccc(Cl)s1` [Compound 6, 5-Chloro-N-(2-methoxybenzyl)-N-propylthiophene-2-carboxamide] the value was 37±9.4%.

Source of the values: publication PMC12900291 (European journal of medicinal chemistry, 2025).
